{"source": "ChEMBL document CHEMBL1828575", "about": "“Design, synthesis and antiproliferative activities of biarylolefins based on polyhydroxylated and carbohydrate scaffolds” (Eur J Med Chem, 2011)", "key": {"[1]": {"assay": "Cytotoxicity against human NCI60 cells assessed as cellular growth at 10 uM after 48 hrs by SRB assay relative to untreated control", "assay_type": "functional", "procedure,_shortened": "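NCI-60 panel lines grown in RPMI 1640 with 5% FBS and 2 mM L-glutamine. Plated at 5000–40,000 cells/well and preincubated 24 h at 37 °C, 5% CO₂, with time-zero plates fixed in TCA. Compounds, dissolved in DMSO and diluted in medium, were applied for 48 h. Cells were TCA-fixed (10% final for adherent, 16% for suspension) and stained with 0.4% SRB in 1% acetic acid. Dye was solubilised in 10 mM Tris base and read at 515 nm; growth was expressed as a percentage of untreated control.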"}, "PC-3 [2]": {"test_system": "PC-3", "assay": "Cytotoxicity against human PC3 cells at 10^-6 M after 72 hrs by MTS assay", "assay_type": "functional", "conditions": "PC-3, 72 h, read-out: GI", "procedure,_shortened": "(§1)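 Preliminary screen at 10^-5 and 10^-6 M. Cells were grown in RPMI with 10% fetal calf serum plus penicillin, streptomycin and fungizone under 5% CO₂, plated in 96-well plates, and dosed 24 h later from DMSO stocks (1% DMSO final, same in controls). After 72 h, MTS was added for 3 h at 37 °C and absorbance read at 490 nm. Inhibition was calculated as (1 − OD treated/OD control) × 100, in triplicate.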"}, "SF-268 [3]": {"test_system": "SF-268", "assay": "Cytotoxicity against human SF268 cells at 10^-6 M after 72 hrs by MTS assay", "assay_type": "functional", "conditions": "SF-268, 72 h, read-out: GI", "procedure,_shortened": "as §1"}, "SK-OV-3 [4]": {"test_system": "SK-OV-3", "assay": "Cytotoxicity against human SKOV3 cells at 10^-6 M after 72 hrs by MTS assay", "assay_type": "functional", "conditions": "SK-OV-3, 72 h, read-out: GI", "procedure,_shortened": "as §1"}, "OVCAR-8 [5]": {"test_system": "OVCAR-8", "assay": "Cytotoxicity against human OVCAR8 cells at 10^-6 M after 72 hrs by MTS assay", "assay_type": "functional", "conditions": "OVCAR-8, 72 h, read-out: GI", "procedure,_shortened": "as §1"}, "MIA PaCa-2 [6]": {"test_system": "MIA PaCa-2", "assay": "Cytotoxicity against human MIAPaCa2 cells at 10^-6 M after 72 hrs by MTS assay", "assay_type": "functional", "conditions": "MIA PaCa-2, 72 h, read-out: GI"}, "HL-60 [7]": {"test_system": "HL-60", "assay": "Cytotoxicity against human HL60 cells at 10^-6 M after 72 hrs by MTS assay", "assay_type": "functional", "conditions": "HL-60, 72 h, read-out: GI", "procedure,_shortened": "(§2)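 Cells grown in RPMI with 10% fetal calf serum, penicillin, streptomycin and fungizone under 5% CO₂. Plated in 96-well plates and dosed 24 h later with compound in DMSO (1% final DMSO; controls got DMSO alone). After 72 h, MTS was added for 3 h at 37 °C and A490 read. Inhibition = (1 − OD treated/OD control) × 100, in triplicate.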"}, "[8]": {"assay": "Cytotoxicity against human HL60R cells at 10^-6 M after 72 hrs by MTS assay", "assay_type": "functional", "conditions": "read-out: GI", "procedure,_shortened": "as §2"}, "K562 [9]": {"test_system": "K562", "assay": "Cytotoxicity against human K562 cells at 10^-6 M after 72 hrs by MTS assay", "assay_type": "functional", "conditions": "K562, 72 h, read-out: GI", "procedure,_shortened": "as §2"}, "HCT-116 [10]": {"test_system": "HCT-116", "assay": "Cytotoxicity against human HCT116 cells at 10^-5 M after 72 hrs by MTS assay", "assay_type": "functional", "conditions": "HCT-116, 72 h, read-out: GI", "procedure,_shortened": "as §2"}, "HT-29 [11]": {"test_system": "HT-29", "assay": "Cytotoxicity against human HT-29 cells at 10^-5 M after 72 hrs by MTS assay", "assay_type": "functional", "conditions": "HT-29, 72 h, read-out: GI", "procedure,_shortened": "as §2"}, "HCT-15 [12]": {"test_system": "HCT-15", "assay": "Cytotoxicity against human HCT15 cells at 10^-5 M after 72 hrs by MTS assay", "assay_type": "functional", "conditions": "HCT-15, 72 h, read-out: GI", "procedure,_shortened": "as §2"}, "MCF7 [13]": {"test_system": "MCF7", "assay": "Cytotoxicity against human MCF7 cells at 10^-5 M after 72 hrs by MTS assay", "assay_type": "functional", "conditions": "MCF7, 72 h, read-out: GI"}, "[14]": {"assay": "Cytotoxicity against human MDA231 cells at 10^-5 M after 72 hrs by MTS assay", "assay_type": "functional", "conditions": "MDA-MB-231, 72 h, read-out: GI", "procedure,_shortened": "as §1"}, "A549 [15]": {"test_system": "A549", "assay": "Cytotoxicity against human A549 cells at 10^-5 M after 72 hrs by MTS assay", "assay_type": "functional", "conditions": "A549, 72 h, read-out: GI", "procedure,_shortened": "as §2"}, "PC-3 [16]": {"test_system": "PC-3", "assay": "Cytotoxicity against human PC3 cells at 10^-5 M after 72 hrs by MTS assay", "assay_type": "functional", "conditions": "PC-3, 72 h, read-out: GI", "procedure,_shortened": "as §1"}, "SF-268 [17]": {"test_system": "SF-268", "assay": "Cytotoxicity against human SF268 cells at 10^-5 M after 72 hrs by MTS assay", "assay_type": "functional", "conditions": "SF-268, 72 h, read-out: GI", "procedure,_shortened": "as §1"}, "SK-OV-3 [18]": {"test_system": "SK-OV-3", "assay": "Cytotoxicity against human SKOV3 cells at 10^-5 M after 72 hrs by MTS assay", "assay_type": "functional", "conditions": "SK-OV-3, 72 h, read-out: GI", "procedure,_shortened": "as §1"}, "OVCAR-8 [19]": {"test_system": "OVCAR-8", "assay": "Cytotoxicity against human OVCAR8 cells at 10^-5 M after 72 hrs by MTS assay", "assay_type": "functional", "conditions": "OVCAR-8, 72 h, read-out: GI", "procedure,_shortened": "as §1"}, "MIA PaCa-2 [20]": {"test_system": "MIA PaCa-2", "assay": "Cytotoxicity against human MIAPaCa2 cells at 10^-5 M after 72 hrs by MTS assay", "assay_type": "functional", "conditions": "MIA PaCa-2, 72 h, read-out: GI"}, "HL-60 [21]": {"test_system": "HL-60", "assay": "Cytotoxicity against human HL60 cells at 10^-5 M after 72 hrs by MTS assay", "assay_type": "functional", "conditions": "HL-60, 72 h, read-out: GI", "procedure,_shortened": "as §2"}, "[22]": {"assay": "Cytotoxicity against human HL60R cells at 10^-5 M after 72 hrs by MTS assay", "assay_type": "functional, HL-60", "conditions": "read-out: GI", "procedure,_shortened": "as §2"}, "K562 [23]": {"test_system": "K562", "assay": "Cytotoxicity against human K562 cells at 10^-5 M after 72 hrs by MTS assay", "assay_type": "functional", "conditions": "K562, 72 h, read-out: GI", "procedure,_shortened": "as §2"}, "Ovis aries": {"species_on_record": "Ovis aries", "assay": "Inhibition of sheep brain tubulin polymerization at 10 uM", "procedure,_shortened": "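Microtubule protein from sheep brain, purified by two assembly/disassembly cycles (37 °C/0 °C), in 100 mM MES pH 6.6, 1 mM EGTA, 0.5 mM MgCl₂. Compounds in DMSO were tested at a single concentration, with incubation at 37 °C for 10 min and then 0 °C for 5 min before measuring assembly rate, following a modified Guénard protocol.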"}, "HCT-116 [24]": {"test_system": "HCT-116", "assay": "Cytotoxicity against human HCT116 cells at 10^-6 M after 72 hrs by MTS assay", "assay_type": "functional", "conditions": "HCT-116, 72 h, read-out: GI", "procedure,_shortened": "as §2"}, "HT-29 [25]": {"test_system": "HT-29", "assay": "Cytotoxicity against human HT-29 cells at 10^-6 M after 72 hrs by MTS assay", "assay_type": "functional", "conditions": "HT-29, 72 h, read-out: GI", "procedure,_shortened": "as §2"}, "HCT-15 [26]": {"test_system": "HCT-15", "assay": "Cytotoxicity against human HCT15 cells at 10^-6 M after 72 hrs by MTS assay", "assay_type": "functional", "conditions": "HCT-15, 72 h, read-out: GI", "procedure,_shortened": "as §2"}, "MCF7 [27]": {"test_system": "MCF7", "assay": "Cytotoxicity against human MCF7 cells at 10^-6 M after 72 hrs by MTS assay", "assay_type": "functional", "conditions": "MCF7, 72 h, read-out: GI"}, "[28]": {"assay": "Cytotoxicity against human MDA231 cells at 10^-6 M after 72 hrs by MTS assay", "assay_type": "functional", "conditions": "MDA-MB-231, 72 h, read-out: GI", "procedure,_shortened": "as §1"}, "A549 [29]": {"test_system": "A549", "assay": "Cytotoxicity against human A549 cells at 10^-6 M after 72 hrs by MTS assay", "assay_type": "functional", "conditions": "A549, 72 h, read-out: GI", "procedure,_shortened": "as §2"}}, "note": "Calls of active or inactive are those of the source. The rule behind the calls is not given here.", "data": [{"smiles": "COc1cc(/C(=C2\\O[C@@H]([C@H]3COC(C)(C)O3)[C@H]3OC(C)(C)O[C@@H]23)c2ccc3c(c2)OCO3)cc(OC)c1OC", "values": [{"measurement": "Activity", "setting": "[1]", "result": 61, "unit": "%"}]}, {"smiles": "COc1cc(/C(=C2\\O[C@@H]([C@H](O)CO)[C@H]3OC(C)(C)O[C@@H]23)c2ccc3ccccc3c2)cc(OC)c1OC", "values": [{"measurement": "Activity", "setting": "[1]", "result": 96, "unit": "%"}]}, {"smiles": "COc1cc(C(=C(COC(C)=O)COC(C)=O)c2ccc3c(c2)OCO3)cc(OC)c1OC", "values": [{"measurement": "inhibition of growth at 1 µM", "setting": "PC-3 [2]", "result": 3, "unit": "%"}, {"measurement": "inhibition of growth at 1 µM", "setting": "SF-268 [3]", "result": 24, "unit": "%"}, {"measurement": "inhibition of growth at 1 µM", "setting": "SK-OV-3 [4]", "result": 3, "unit": "%"}, {"measurement": "inhibition of growth at 1 µM", "setting": "OVCAR-8 [5]", "result": 0, "unit": "%"}, {"measurement": "inhibition of growth at 1 µM", "setting": "MIA PaCa-2 [6]", "result": 0, "unit": "%"}, {"measurement": "inhibition of growth at 1 µM", "setting": "HL-60 [7]", "result": 17, "unit": "%"}, {"measurement": "inhibition of growth at 1 µM", "setting": "[8]", "result": 9, "unit": "%"}, {"measurement": "inhibition of growth at 1 µM", "setting": "K562 [9]", "result": 5, "unit": "%"}, {"measurement": "inhibition of growth at 10 µM", "setting": "HCT-116 [10]", "result": 0, "unit": "%"}, {"measurement": "inhibition of growth at 10 µM", "setting": "HT-29 [11]", "result": 0, "unit": "%"}, {"measurement": "inhibition of growth at 10 µM", "setting": "HCT-15 [12]", "result": 22, "unit": "%"}, {"measurement": "inhibition of growth at 10 µM", "setting": "MCF7 [13]", "result": 11, "unit": "%"}, {"measurement": "inhibition of growth at 10 µM", "setting": "[14]", "result": 17, "unit": "%"}, {"measurement": "inhibition of growth at 10 µM", "setting": "A549 [15]", "result": 12, "unit": "%"}, {"measurement": "inhibition of growth at 10 µM", "setting": "PC-3 [16]", "result": 13, "unit": "%"}, {"measurement": "inhibition of growth at 10 µM", "setting": "SF-268 [17]", "result": 20, "unit": "%"}, {"measurement": "inhibition of growth at 10 µM", "setting": "SK-OV-3 [18]", "result": 7, "unit": "%"}, {"measurement": "inhibition of growth at 10 µM", "setting": "OVCAR-8 [19]", "result": 0, "unit": "%"}, {"measurement": "inhibition of growth at 10 µM", "setting": "MIA PaCa-2 [20]", "result": 0, "unit": "%"}, {"measurement": "inhibition of growth at 10 µM", "setting": "HL-60 [21]", "result": 30, "unit": "%"}, {"measurement": "inhibition of growth at 10 µM", "setting": "[22]", "result": 24, "unit": "%"}, {"measurement": "inhibition of growth at 10 µM", "setting": "K562 [23]", "result": 26, "unit": "%"}, {"measurement": "tubulin polymerization inhibition call (active/not active)", "setting": "Ovis aries", "result": "inactive"}, {"measurement": "inhibition of growth at 1 µM", "setting": "HCT-116 [24]", "result": 0, "unit": "%"}, {"measurement": "inhibition of growth at 1 µM", "setting": "HT-29 [25]", "result": 0, "unit": "%"}, {"measurement": "inhibition of growth at 1 µM", "setting": "HCT-15 [26]", "result": 9, "unit": "%"}, {"measurement": "inhibition of growth at 1 µM", "setting": "MCF7 [27]", "result": 0, "unit": "%"}, {"measurement": "inhibition of growth at 1 µM", "setting": "[28]", "result": 0, "unit": "%"}, {"measurement": "inhibition of growth at 1 µM", "setting": "A549 [29]", "result": 0, "unit": "%"}]}, {"smiles": "COc1cc(C(=C(CO)CO)c2ccc3c(c2)OCO3)cc(OC)c1OC", "values": [{"measurement": "tubulin polymerization inhibition call (active/not active)", "setting": "Ovis aries", "result": "inactive"}]}]}
